PDI inh = blocks human protein disulfide isomerase activity. inhibition, % at 10 µM. PDI insulin aggregation turbidity, A650, 90 min. 350,000 compounds, 0.052% hits. AID 588391;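 active = mean inhibition across replicates of 30% or more, whatever share of single replicates reach that level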
RAD52 anneal inh = RAD52 (human) annealing inhibition | AID 651710 | recombinant RAD52 DNA annealing, FRET fluorescence | inhibition, % at 18.7 µM | P43351 | 360,000 compounds, 0.46% hits;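 active = every replicate showing at least 50% inhibition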
Target sequence (P43351 whole entry, looked up): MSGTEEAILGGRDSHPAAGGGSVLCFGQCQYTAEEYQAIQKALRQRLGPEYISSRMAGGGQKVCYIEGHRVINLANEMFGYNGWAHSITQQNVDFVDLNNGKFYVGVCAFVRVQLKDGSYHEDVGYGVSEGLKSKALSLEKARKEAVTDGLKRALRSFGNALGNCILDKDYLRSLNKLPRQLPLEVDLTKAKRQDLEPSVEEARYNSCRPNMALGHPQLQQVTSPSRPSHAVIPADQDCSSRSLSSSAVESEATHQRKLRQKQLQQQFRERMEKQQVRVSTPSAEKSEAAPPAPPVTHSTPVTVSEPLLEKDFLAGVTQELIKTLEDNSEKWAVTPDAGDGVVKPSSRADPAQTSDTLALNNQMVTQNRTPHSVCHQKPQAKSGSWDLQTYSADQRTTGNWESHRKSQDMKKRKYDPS
ERp5 block = inhibitors of human ERp5. Q15084. ERp5 insulin aggregation, absorbance 650 nm, 90 min. inhibition, % at 9.99 µM. 350,000 compounds, 0.05% hits. AID 651711;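 active = mean replicate inhibition above about 25%, with every replicate also reaching it, limit read from the data, passing the limit was not always enough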
CAL PDZ FP-1 = blocks peptide binding to the human CAL PDZ domain. purified CAL PDZ, TMR-peptide fluorescence polarization, 1 h. inhibition, % at 24.9 µM. 300,000 compounds, 0.92% hits. AID 602252;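 active = mean inhibition of at least 30% with at least half of replicates also reaching 30%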;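 note: 0% = DMSO neutral control and 100% = excess unlabeled competitor peptide PRC23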
RAD54 inh = RAD54 (human) branch migration inhibition; RAD54 Holliday junction branch migration, FAM/BHQ fluorescence; inhibition, % at 10.4 µM; 360,000 compounds, 0.14% hits;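 active = mean normalized replicate activity at least 40 and at least half of replicates scoring 40 or more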;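 note: 0% = median of neutral control wells and 100% = median of positive control wells; inhibitors cause a drop in the FAM fluorescence signal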
CAL PDZ FP-2 = inhibitors of human CAL PDZ peptide binding. Q9HD26. inhibition, % at 20 µM. purified CAL PDZ, TMR-peptide fluorescence polarization, 1 h. 330,000 compounds, 0.02% hits;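 active = highest replicate inhibition of at least 40%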;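 note: plate controls were DMSO neutral control wells for no effect and unlabeled competitor peptide control wells for full effect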
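material = purified tagged CAL PDZ domain construct (CerCALP) | compound dosing = 20 µM, one dose | times = 1 h at RT | measured by = fluorescence polarization from S- and P-plane intensities, G-factor corrected | read-out = inhibition from polarization loss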
* marks the source's active call; other numbers are inactive results; / = no result given. Sampled rows, rich in hits. Any-hit rate of the full collection: about 1%.

SMILES	PDI inh	RAD52 anneal inh	ERp5 block	CAL PDZ FP-1	RAD54 inh	CAL PDZ FP-2
CSc1cc(CS(=O)(=O)c2ccccc2)nc(-c2ccccc2)n1	2	-11	0	79*	1	-1
CCc1c(C)nc(Nc2nc(C)c3cc(OC)ccc3n2)[nH]c1=O	2	/	/	-3	8	-5
COc1ccccc1/C=N/NC(=O)c1ccc2c(c1)OCO2	-1	-15	1	70*	5	/
O=C(Nc1ccc(F)cc1F)c1ccc(S(=O)(=O)N2CCCCC2)cc1	6	-4	-1	34*	-2	0
COc1ccccc1CN1C[C@@H](C)[C@H](OC)CN(C)C(=O)c2cc(NC(=O)Nc3ccccc3OC)ccc2OC[C@H]1C	/	52*	3	/	6	/
COc1ccc(C(=O)NCc2nnc(SCC(=O)Nc3ccccc3F)o2)cc1	6	1	6	-1	-2	-1
CCCNC(=O)C[C@@H]1CC[C@@H]2[C@H](COc3ccc(NS(=O)(=O)c4ccccc4C)cc3C(=O)N2C)O1	/	3	-2	/	0	/
NC(=O)C1CCCN(C(=O)CCCNC(=O)c2ccc(Cl)cc2)C1 (centres undefined)	5	5	0	73*	-3	-1
Cc1noc(C)c1COc1ccc(C(=O)N2CCN(S(=O)(=O)c3ccc(Cl)cc3)CC2)cc1	1	-3	7	39*	/	-1
Cc1ccc(-c2n[nH]c(=S)c3ccccc23)cc1S(=O)(=O)NCC1CCCO1 (centres undefined)	-2	4	2	39*	18	-4
COc1ccc(C(C)NC(=O)c2ccncc2)cc1OC (centres undefined)	2	-6	-2	76*	15	0
CCc1ncc(CN2CCCC(C(=O)Nc3cccc(-c4ccc(F)cc4)c3)C2)cn1 (centres undefined)	6	1	5	-6	6	-3
COc1ccc(CN(C)C[C@@H]2OCCCC[C@H](C)Oc3ccc(NC(=O)Nc4ccc(C(F)(F)F)cc4)cc3C(=O)N([C@H](C)CO)C[C@H]2C)cc1	/	65*	-3	/	-3	/
O=C(C[C@@H]1CC[C@@H](NC(=O)c2ccc3c(c2)OCO3)[C@@H](CO)O1)NCc1ccc(F)cc1	/	4	-4	/	4	/
COc1cccc(/C=N/NC(=O)c2c(C)nc3ccc(Cl)cn23)c1O	-2	-2	6	62*	5	0
COc1cc(C2C(C(C)=O)=C(O)C(=O)N2CCc2c[nH]c3ccccc23)ccc1O (centres undefined)	41*	/	/	4	4	1
CC(C)NC(=O)Nc1cccc2c1O[C@H](CN(C)C(=O)Nc1ccc3c(c1)OCO3)[C@@H](C)CN([C@H](C)CO)C2=O	/	8	-3	/	8	/
O=C(NCC(=O)N1CCN(c2ccccc2F)CC1)c1ccco1	-2	-18	6	71*	-4	-1
O=S(=O)(CC(O)CS(=O)(=O)c1ccc(Cl)cc1)c1ccccc1 (centres undefined)	3	4	-1	42*	/	0
C/C=C/c1ccc([C@H]2[C@H]3CN(Cc4ccc(C(=O)OC)cc4)CC(=O)N3[C@H]2CO)cc1	/	-9	-1	/	/	/
COc1ccc(CN(C)C[C@@H]2OCCCC[C@H](C)Oc3ccc(NS(=O)(=O)c4ccc(Cl)cc4)cc3C(=O)N([C@H](C)CO)C[C@H]2C)cc1	/	57*	-1	/	2	/
C[C@H](CO)N1C[C@H](C)[C@@H](CN(C)Cc2ccc(Cl)c(Cl)c2)Oc2ccc(NC(=O)CCC(F)(F)F)cc2CC1=O	/	14	-5	/	0	/
COc1ccc2c3c([nH]c2c1)[C@H](CO)N(Cc1ccccc1F)CC31CCN(C(=O)C2CCC2)CC1	/	-75	-4	/	/	/
O=C(Nc1ccccc1)N1CCCCN2[C@H](CO)[C@H](c3ccc(-c4ccccc4F)cc3)[C@H]2C1	/	50*	3	/	3	/
C[C@H]1CCCCO[C@H](CN(C)S(=O)(=O)c2ccccc2)[C@@H](C)CN([C@@H](C)CO)C(=O)c2cc(NC(=O)Nc3ccc(C(F)(F)F)cc3)ccc2O1	/	35	0	/	4	/
SMILES	PDI inh	RAD52 anneal inh	ERp5 block	CAL PDZ FP-1	RAD54 inh	CAL PDZ FP-2
COc1ccc(-n2nc(C(=O)NCC(=O)N3CCCC(C)C3)c3ccccc3c2=O)cc1 (centres undefined)	-4	-3	-9	-2	1	0
Cc1noc(C)c1C(=O)OCC(=O)NCCc1ccccc1	0	0	2	84*	-2	-1
C[C@H](CO)N1C[C@H](C)[C@H](CN(C)C(=O)CN2CCOCC2)Oc2ncc(C#CCN(C)C)cc2C1=O	/	7	3	/	3	/
CC(C)CNS(=O)(=O)c1cc2c3c(c1)CCC(=O)N3CCC2	6	-3	-2	6	-8	-2
C[C@H](CO)N1C[C@H](C)[C@H](CN(C)S(=O)(=O)c2ccc(Cl)cc2)Oc2ccc(NC(=O)Cc3ccccc3)cc2CC1=O	/	12	7	/	-9	/
CCCCN(CC)CCCNC(=O)c1cn(C)c(=O)c2c1c1ccccc1n2C	-13	18	2	37*	11	/
CC(C)C[C@@H](CN1CCC[C@@H]1CN1C(=O)C(=O)NC[C@@H]1Cc1ccccc1)N1C[C@H](Cc2ccc(O)cc2)N(CCc2ccccc2)C(=O)C1=O	48*	-16	4	-11	7	-1
Cc1noc(C)c1COc1ccc(C(=O)N2CCN(S(=O)(=O)c3ccc(F)cc3)CC2)cc1	-6	-10	10	1	-3	0
c1ccc(-c2sc3ccccc3c2-c2ccc(OCCN3CCCC3)cc2)cc1	2	-89	1	-1	-4	0
Cc1ccc(/C(N)=N/OC(=O)N2c3ccccc3Sc3ccccc32)cc1	2	/	/	81*	0	-3
O=C(NNC(=O)c1ccc(Br)s1)c1cccc(S(=O)(=O)N2CCCC2)c1	1	-9	-9	11	0	0
O=C(CC1Nc2ccccc2NC1=O)NC1CCCCC1 (centres undefined)	0	-35	1	0	0	-1
C[C@H](CO)N1C[C@H](C)[C@H](CN(C)C(=O)c2ccncc2)Oc2cc(C3=CCCCC3)ccc2S1(=O)=O	/	2	2	/	15	/
CC(C)CNc1ncnc2c1sc1nc(N3CCOCC3)c3c(c12)CC(C)(C)OC3	-8	/	/	1	-2	-2
COc1ccc(NC(=O)N(C)C[C@@H]2Oc3ccc(NC(=O)Nc4ccc(F)cc4)cc3CC(=O)N([C@@H](C)CO)C[C@@H]2C)cc1	/	-5	79*	/	6	/
CCCN(C)C[C@@H]1OCCCC[C@H](C)Oc2ccc(NC(=O)Nc3ccc(F)cc3)cc2C(=O)N([C@H](C)CO)C[C@@H]1C	/	53*	0	/	4	/
CCCC(=O)Nc1ccc2c(c1)C(=O)N(C)C[C@H](OC)[C@H](C)CN(C(=O)c1cnccn1)[C@H](C)CO2	/	-12	1	/	-6	/
C[C@@H]1CN([C@@H](C)CO)C(=O)c2cc(NC(=O)CCN3CCOCC3)ccc2O[C@H]1CN(C)C(=O)Nc1cccc2ccccc12	/	-1	0	/	-1	/
O=C(COC(=O)c1cccc(OC(F)F)c1)NC1CCCC1	5	-10	3	42*	-13	/
C/C(Cl)=C\Cn1c(O)c(N=NC(N)=S)c2ccccc21	6	-18	-2	76*	/	1
CSc1cccc(NC(=S)NN(C)C)c1	-4	-5	-7	64*	-5	0
CCOC(=O)N1CCC(NC(=S)Nc2ccc3nc(N4CCN(CC)CC4)cc(C)c3c2)CC1	5	44	3	-3	/	-2

Screens from PubChem.
